From ChEMBL document CHEMBL2163243, “Metaproterenol, isoproterenol, and their bisdimethylcarbamate derivatives as human cholinesterase inhibitors” (J Med Chem, 2012)

Experiments:
Cholinesterase [1] = biological target: Cholinesterase (Homo sapiens, UniProt P06276, T271M/G418V); test: Inhibition of human BChE T243M/G390V mutant fluoride-resistant homozygous variant using propionylthiocholine as substrate assessed as inhibition rate constant incubated up to 30 mins prior to substrate addition by Ellman's method
Outline: (§1)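 BChE from heparinized human donor plasma (centrifuged supernatant, phenotyped), unpurified, diluted 150 - 300 times in phosphate buffer. Enzyme incubated ≤30 min with carbamate in 0.1 M phosphate buffer pH 7.4, 25 °C. Reaction stopped with PTCh (4.0 mM final) and residual activity read by Ellman (DTNB 0.3 mM final, 412 nm). At least three carbamate concentrations, at least two experiments. First-order constants from ln(v0/vi) vs time; ki = kmax/Ki.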

Cholinesterase [2] = biological target: T1, Cholinesterase (Homo sapiens, UniProt P06276); test: Inhibition of human BChE D70G mutant usual-atypical heterozygous variant using propionylthiocholine as substrate assessed as inhibition rate constant incubated up to 30 mins prior to substrate addition by Ellman's method; outline: as §1
Target sequence in this assay (P06276 29-602 limits assumed): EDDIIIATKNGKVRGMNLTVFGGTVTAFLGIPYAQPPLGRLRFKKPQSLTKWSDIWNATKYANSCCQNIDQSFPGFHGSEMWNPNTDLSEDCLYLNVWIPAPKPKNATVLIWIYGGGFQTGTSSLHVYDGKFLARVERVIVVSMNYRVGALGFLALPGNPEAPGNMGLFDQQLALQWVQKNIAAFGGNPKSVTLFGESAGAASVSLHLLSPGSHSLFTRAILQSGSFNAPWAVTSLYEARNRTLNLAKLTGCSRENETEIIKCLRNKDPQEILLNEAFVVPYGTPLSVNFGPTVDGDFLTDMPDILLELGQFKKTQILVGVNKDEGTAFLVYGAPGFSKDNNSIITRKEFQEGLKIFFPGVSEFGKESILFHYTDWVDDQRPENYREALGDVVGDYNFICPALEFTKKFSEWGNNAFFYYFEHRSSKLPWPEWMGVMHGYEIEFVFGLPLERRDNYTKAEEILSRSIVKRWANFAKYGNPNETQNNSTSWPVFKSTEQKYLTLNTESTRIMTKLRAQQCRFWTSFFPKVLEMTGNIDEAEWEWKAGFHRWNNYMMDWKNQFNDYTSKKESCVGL

Cholinesterase [3] = biological target: Cholinesterase (Homo sapiens, UniProt P06276, D98G); test: Inhibition of human BChE D70G mutant atypical homozygous variant using propionylthiocholine as substrate assessed as inhibition rate constant incubated up to 30 mins prior to substrate addition by Ellman's method; outline: as §1
Cholinesterase [4] = biological target: T1, Cholinesterase; test: Inhibition of human BChE usual homozygous variant using propionylthiocholine as substrate assessed as inhibition rate constant incubated up to 30 mins prior to substrate addition by Ellman's method; outline: as §1
Target sequence in this assay (P06276 29-602 limits assumed, stated change not applied): as the sequence (P06276 29-602 limits assumed) above

Acetylcholinesterase [5] = biological target: T2, Acetylcholinesterase (Homo sapiens, UniProt P22303); test: Inhibition of human AChE using acetylthiocholine as substrate by Ellman's method
Acetylcholinesterase [6] = biological target: T2, Acetylcholinesterase; test: Inhibition of human AChE using acetylthiocholine as substrate assessed as inhibition rate constant by Ellman's method
Cholinesterase [7] = biological target: T1, Cholinesterase; test: Inhibition of human BChE D70G/T243M/G390V mutant atypical-fluoride resistant heterozygous variant using propionylthiocholine as substrate assessed as inhibition rate constant incubated up to 30 mins prior to substrate addition by Ellman's method; outline: as §1
Target sequence in this assay (P06276 29-602 limits assumed): as above

Cholinesterase [8] = biological target: T1, Cholinesterase; test: Inhibition of human BChE D70G/T243M/G390V mutant atypical-fluoride resistant heterozygous variant using propionylthiocholine as substrate by Ellman's method; settings: TDE = time-dependent effect
Outline: (§2)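 Reversible inhibition of plasma BChE (phenotyped donor plasma, diluted 150 - 300 times) measured at several PTCh concentrations, with and without inhibitor (0.5 mM - 10 mM). Ellman read-out at 412 nm, DTNB 0.3 mM final, 0.1 M phosphate pH 7.4, 25 °C. Ki,app per substrate concentration from the Hunter-Downs equation by linear regression. Y-intercept gives K(I) and x-intercept gives K(S).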
Target sequence in this assay (P06276 whole entry): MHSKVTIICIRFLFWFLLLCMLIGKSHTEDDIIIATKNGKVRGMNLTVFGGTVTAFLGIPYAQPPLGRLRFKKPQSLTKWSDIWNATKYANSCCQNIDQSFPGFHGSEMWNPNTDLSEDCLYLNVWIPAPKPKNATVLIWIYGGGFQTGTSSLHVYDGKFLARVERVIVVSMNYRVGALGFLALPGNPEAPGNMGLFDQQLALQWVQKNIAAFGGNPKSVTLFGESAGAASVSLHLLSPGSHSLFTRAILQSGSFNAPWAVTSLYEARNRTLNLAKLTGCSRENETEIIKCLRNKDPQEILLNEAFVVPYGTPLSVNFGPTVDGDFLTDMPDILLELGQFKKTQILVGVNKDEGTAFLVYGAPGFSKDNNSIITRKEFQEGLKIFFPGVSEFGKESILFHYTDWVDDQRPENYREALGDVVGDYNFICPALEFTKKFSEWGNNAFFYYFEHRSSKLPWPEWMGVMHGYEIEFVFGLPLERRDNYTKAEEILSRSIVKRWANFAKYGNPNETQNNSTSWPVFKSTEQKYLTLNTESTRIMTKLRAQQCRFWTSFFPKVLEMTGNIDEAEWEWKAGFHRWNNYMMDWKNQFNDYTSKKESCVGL

Cholinesterase [9] = biological target: T1, Cholinesterase; test: Inhibition of human BChE T243M/G390V mutant fluoride-resistant homozygous variant using propionylthiocholine as substrate by Ellman's method; settings: TDE = time-dependent effect; outline: as §2
Target sequence in this assay (P06276 whole entry): as above

Cholinesterase [10] = biological target: T1, Cholinesterase; test: Inhibition of human BChE D70G mutant usual-atypical heterozygous variant using propionylthiocholine as substrate by Ellman's method; settings: TDE = time-dependent effect; outline: as §2
Target sequence in this assay (P06276 whole entry): as above

Cholinesterase [11] = biological target: T1, Cholinesterase; test: Inhibition of human BChE D70G mutant atypical homozygous variant using propionylthiocholine as substrate by Ellman's method; settings: TDE = time-dependent effect; outline: as §2
Target sequence in this assay (P06276 whole entry): as above

Cholinesterase [12] = biological target: T1, Cholinesterase; test: Inhibition of human BChE usual homozygous variant using propionylthiocholine as substrate by Ellman's method; settings: TDE = time-dependent effect; outline: as §2
Target sequence in this assay (P06276 whole entry): as above

Homo sapiens [13] = organism: Homo sapiens; test: Selectivity ratio of apparent dissociation constant for enzyme-inhibitor complex for human AChE to apparent dissociation constant for enzyme-inhibitor complex for human BChE T243M/G390V mutant fluoride-resistant homozygous variant
Outline: (§3)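 Human plasma BChE (phenotyped variants) and hemolysed erythrocyte AChE were used unpurified, with plasma diluted 150-300x and erythrocytes 600x. Activity was read by the Ellman method at 412 nm (DTNB 0.3 mM final) in 0.1 M phosphate, pH 7.4, 25 °C. Substrate was PTCh for BChE and ATCh for AChE, each at several concentrations, with inhibitor at 0.5-10 mM. Ki is the y-intercept of a Hunter-Downs linear regression.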

Homo sapiens [14] = organism: Homo sapiens; test: Selectivity ratio of apparent dissociation constant for enzyme-inhibitor complex for human AChE to apparent dissociation constant for enzyme-inhibitor complex for human BChE D70G mutant atypical homozygous variant; outline: as §3
Cholinesterase [15] = biological target: T1, Cholinesterase; test: Binding affinity to human BChE D70G mutant atypical homozygous variant relative to terbutaline
Target sequence in this assay (P06276 whole entry): as above

Sequence of Cholinesterase (Homo sapiens, UniProt P06276, D98G) (P06276 29-602 D98G limits assumed): as the sequence (P06276 29-602 limits assumed) above, with D70G counted along it
T2 sequence (P22303 whole entry): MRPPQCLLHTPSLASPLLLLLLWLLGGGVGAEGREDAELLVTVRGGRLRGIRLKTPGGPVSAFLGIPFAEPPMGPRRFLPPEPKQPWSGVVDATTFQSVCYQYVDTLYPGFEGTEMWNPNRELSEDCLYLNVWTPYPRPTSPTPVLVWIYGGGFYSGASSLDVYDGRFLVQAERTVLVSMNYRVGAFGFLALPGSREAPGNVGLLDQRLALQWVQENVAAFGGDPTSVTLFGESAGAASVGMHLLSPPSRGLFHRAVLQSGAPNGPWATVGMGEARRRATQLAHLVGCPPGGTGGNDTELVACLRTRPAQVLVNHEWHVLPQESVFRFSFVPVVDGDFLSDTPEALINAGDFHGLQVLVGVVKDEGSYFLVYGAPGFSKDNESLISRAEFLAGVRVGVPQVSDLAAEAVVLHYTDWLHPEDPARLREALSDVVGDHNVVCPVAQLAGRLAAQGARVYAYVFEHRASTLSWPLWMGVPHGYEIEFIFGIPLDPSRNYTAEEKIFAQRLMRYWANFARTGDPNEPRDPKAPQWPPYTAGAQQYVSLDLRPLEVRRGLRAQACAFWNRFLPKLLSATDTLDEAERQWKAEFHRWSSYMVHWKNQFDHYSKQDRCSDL
Sequence of Cholinesterase (Homo sapiens, UniProt P06276, T271M/G418V) (P06276 29-602 T271M/G418V limits assumed): as the sequence (P06276 29-602 limits assumed) above, with T243M, G390V counted along it

Compound | bimolecular inhibition rate constant (ki) (Cholinesterase [1]) | bimolecular inhibition rate constant (ki) (Cholinesterase [2]) | bimolecular inhibition rate constant (ki) (Cholinesterase [3]) | bimolecular inhibition rate constant (ki) (Cholinesterase [4]) | Ki (Acetylcholinesterase [5]) | Inhibition rate constant (Acetylcholinesterase [6]) | Carbamylation rate constant (ki) (Cholinesterase [7]) | inhibition (Cholinesterase [8]) | inhibition (Cholinesterase [9]) | inhibition (Cholinesterase [10]) | inhibition (Cholinesterase [11]) | inhibition (Cholinesterase [12]) | Selectivity ratio (Homo sapiens [13]) | Selectivity ratio (Homo sapiens [14]) | Ratio (Cholinesterase [15])
CC(C)NC[C@H](O)c1cc(OC(=O)N(C)C)cc(OC(=O)N(C)C)c1.Cl | 1100 ×10³ /M/min | 2200 ×10³ /M/min | 76 ×10³ /M/min | 3200 ×10³ /M/min | 390 µM | 4.7 ×10³ /M/min | 550 ×10³ /M/min |  |  |  |  |  |  |  | 
CC(C)NC[C@H](O)c1ccc(OC(=O)N(C)C)c(OC(=O)N(C)C)c1.Cl | 150 ×10³ /M/min | 210 ×10³ /M/min | 31 ×10³ /M/min | 340 ×10³ /M/min | 1200 µM | 2.7 ×10³ /M/min | 100 ×10³ /M/min |  |  |  |  |  |  |  | 
CC(C)NCC(O)c1cc(OC(=O)N(C)C)cc(OC(=O)N(C)C)c1.Cl (racemic) | 600 ×10³ /M/min | 1400 ×10³ /M/min | 40 ×10³ /M/min | 2200 ×10³ /M/min | 710 µM | 2.3 ×10³ /M/min | 440 ×10³ /M/min | tde | tde | tde | tde | tde |  |  | 
CC(C)NCC(O)c1ccc(OC(=O)N(C)C)c(OC(=O)N(C)C)c1.Cl (racemic) | 140 ×10³ /M/min | 160 ×10³ /M/min | 21 ×10³ /M/min | 200 ×10³ /M/min | 1400 µM | 2.5 ×10³ /M/min | 87 ×10³ /M/min | tde | tde | tde | tde | tde |  |  | 
CC(C)NCC(O)c1cc(O)cc(O)c1 (racemic) |  |  |  |  |  |  |  |  |  |  |  |  | 4 | 4 | 
CC(C)NCC(O)c1ccc(O)c(O)c1 (racemic) |  |  |  |  |  |  |  |  |  |  |  |  | 4 | 4 | 2
